{"source": "ChEMBL document CHEMBL1122115", "about": "“Antimalarials. 13. 5-Alkoxy analogues of 4-methylprimaquine” (1982)", "format_in_all_cases": "functional", "key": {"Plasmodium cynomolgi [1]": {"tested_on": "Plasmodium cynomolgi", "test": "Radio curative antimalarial activity against Plasmodium cynomolgi in rhesus monkey at 0.5 mg/kg (base/day) peroral dose; cured 13 of 14", "conditions": "route oral"}, "Mus musculus [2]": {"tested_on": "Mus musculus", "test": "Antimalarial activity against Plasmodium berghei in mice (Mus musculus) at 40 mg/kg dose administered subcutaneously", "conditions": "route subcutaneous", "outline": "(§1)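 Primary mouse screen: groups of five mice infected with a lethal dose of P. berghei 3 days before drug administration. Drug given subcutaneously, routinely in sesame or peanut oil. Mean survival time compared with infected untreated controls; extension in survival time (ΔMST) taken as antimalarial activity.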"}, "Mus musculus [3]": {"tested_on": "Mus musculus", "test": "Antimalarial activity against Plasmodium berghei in mice (Mus musculus) at 640 mg/kg dose administered subcutaneously; cure/1toxic", "conditions": "route subcutaneous", "outline": "as §1"}, "Plasmodium cynomolgi [4]": {"tested_on": "Plasmodium cynomolgi", "test": "Radio curative antimalarial activity against Plasmodium cynomolgi in rhesus monkey at 0.75 mg/kg (base/day) peroral dose; cured 1 of 1", "conditions": "route oral"}, "Mus musculus [5]": {"tested_on": "Mus musculus", "test": "Antimalarial activity against Plasmodium berghei in mice (Mus musculus) at 320 mg/kg dose administered subcutaneously; active", "conditions": "route subcutaneous", "outline": "as §1"}, "Mus musculus [6]": {"tested_on": "Mus musculus", "test": "Antimalarial activity against Plasmodium berghei in mice (Mus musculus) at 80 mg/kg dose administered subcutaneously", "conditions": "route subcutaneous", "outline": "as §1"}, "Mus musculus [7]": {"tested_on": "Mus musculus", "test": "Antimalarial activity against Plasmodium berghei in mice (Mus musculus) at 160 mg/kg dose administered subcutaneously; active", "conditions": "route subcutaneous", "outline": "as §1"}, "Mus musculus [8]": {"tested_on": "Mus musculus", "test": "Antimalarial activity against Plasmodium berghei in mice (Mus musculus) at 20 mg/kg dose administered subcutaneously", "conditions": "route subcutaneous", "outline": "as §1"}, "Plasmodium cynomolgi [9]": {"tested_on": "Plasmodium cynomolgi", "test": "Radio curative antimalarial activity against Plasmodium cynomolgi in rhesus monkey at 0.25 mg/kg (base/day) peroral dose; cured 8 of 14", "conditions": "route oral"}, "Plasmodium cynomolgi [10]": {"tested_on": "Plasmodium cynomolgi", "test": "Radio curative antimalarial activity against Plasmodium cynomolgi in rhesus monkey at 0.5 mg/kg (base/day) peroral dose; cured 1 of 1", "conditions": "route oral"}, "Mus musculus [11]": {"tested_on": "Mus musculus", "test": "Antimalarial activity against Plasmodium berghei in mice (Mus musculus) at 640 mg/kg dose administered subcutaneously; toxic", "conditions": "route subcutaneous", "outline": "as §1"}, "Plasmodium cynomolgi [12]": {"tested_on": "Plasmodium cynomolgi", "test": "Radio curative antimalarial activity against Plasmodium cynomolgi in rhesus monkey at 0.25 mg/kg (base/day) peroral dose; cured 5 of 6", "conditions": "route oral"}, "Mus musculus [13]": {"tested_on": "Mus musculus", "test": "Antimalarial activity against Plasmodium berghei in mice (Mus musculus) at 20 mg/kg dose administered subcutaneously; active/3 toxic", "conditions": "route subcutaneous", "outline": "as §1"}, "Mus musculus [14]": {"tested_on": "Mus musculus", "test": "Antimalarial activity against Plasmodium berghei in mice (Mus musculus) at 40 mg/kg dose administered subcutaneously; toxic", "conditions": "route subcutaneous", "outline": "as §1"}, "Mus musculus [15]": {"tested_on": "Mus musculus", "test": "Antimalarial activity against Plasmodium berghei in mice (Mus musculus) at 160 mg/kg dose administered subcutaneously; toxic", "conditions": "route subcutaneous", "outline": "as §1"}, "Mus musculus [16]": {"tested_on": "Mus musculus", "test": "Antimalarial activity against Plasmodium berghei in mice (Mus musculus) at 40 mg/kg dose administered subcutaneously; active", "conditions": "route subcutaneous", "outline": "as §1"}, "Mus musculus [17]": {"tested_on": "Mus musculus", "test": "Antimalarial activity against Plasmodium berghei in mice (Mus musculus) at 160 mg/kg dose administered subcutaneously; active/1 toxic", "conditions": "route subcutaneous", "outline": "as §1"}, "Plasmodium cynomolgi [18]": {"tested_on": "Plasmodium cynomolgi", "test": "Radio curative antimalarial activity against Plasmodium cynomolgi in rhesus monkey at 0.0625 mg/kg(base/day) peroral dose; Cured 0 of 5", "conditions": "route oral"}, "Plasmodium cynomolgi [19]": {"tested_on": "Plasmodium cynomolgi", "test": "Radio curative antimalarial activity against Plasmodium cynomolgi in rhesus monkey at 0.25 mg/kg (base/day) peroral dose; cured 3 of 4", "conditions": "route oral"}, "Mus musculus [20]": {"tested_on": "Mus musculus", "test": "Antimalarial activity against Plasmodium berghei in mice (Mus musculus) at 320 mg/kg dose administered subcutaneously; active/4 toxic", "conditions": "route subcutaneous", "outline": "as §1"}, "Plasmodium cynomolgi [21]": {"tested_on": "Plasmodium cynomolgi", "test": "Radio curative antimalarial activity against Plasmodium cynomolgi in Rhesus monkey at 0.125 mg/kg(base/day) peroral dose; Cured 11 of 13", "conditions": "route oral"}, "Mus musculus [22]": {"tested_on": "Mus musculus", "test": "Antimalarial activity against Plasmodium berghei in mice (Mus musculus) at 80 mg/kg dose administered subcutaneously; active", "conditions": "route subcutaneous", "outline": "as §1"}, "Plasmodium cynomolgi [23]": {"tested_on": "Plasmodium cynomolgi", "test": "Radio curative antimalarial activity against Plasmodium cynomolgi in rhesus monkey at 0.25 mg/kg (base/day) peroral dose; cured 2 of 4", "conditions": "route oral"}, "Plasmodium cynomolgi [24]": {"tested_on": "Plasmodium cynomolgi", "test": "Radio curative antimalarial activity against Plasmodium cynomolgi in rhesus monkey at 0.75 mg/kg (base/day) peroral dose;cured 3 of 5", "conditions": "route oral"}, "Mus musculus [25]": {"tested_on": "Mus musculus", "test": "Antimalarial activity against Plasmodium berghei in mice (Mus musculus) at 40 mg/kg dose administered subcutaneously; active/3 toxic", "conditions": "route subcutaneous", "outline": "as §1"}, "Plasmodium cynomolgi [26]": {"tested_on": "Plasmodium cynomolgi", "test": "Radio curative antimalarial activity against Plasmodium cynomolgi in rhesus monkey at 0.25 mg/kg (base/day) peroral dose; cured 4 of 4", "conditions": "route oral"}, "Plasmodium cynomolgi [27]": {"tested_on": "Plasmodium cynomolgi", "test": "Radio curative antimalarial activity against Plasmodium cynomolgi in rhesus monkey at 0.125 mg/kg(base/day) peroral dose; Cured 6 of 10", "conditions": "route oral"}, "Plasmodium cynomolgi [28]": {"tested_on": "Plasmodium cynomolgi", "test": "Radio curative antimalarial activity against Plasmodium cynomolgi in rhesus monkey at 0.75 mg/kg (base/day) peroral dose; cured 4 of 5", "conditions": "route oral"}, "Plasmodium cynomolgi [29]": {"tested_on": "Plasmodium cynomolgi", "test": "Radio curative antimalarial activity against Plasmodium cynomolgi in Rhesus monkey at 0.0625 mg/kg(base/day) peroral dose; Cured 0 of 2", "conditions": "route oral"}, "Mus musculus [30]": {"tested_on": "Mus musculus", "test": "Antimalarial activity against Plasmodium berghei in mice (Mus musculus) at 10 mg/kg dose administered subcutaneously; active", "conditions": "route subcutaneous", "outline": "as §1"}, "Mus musculus [31]": {"tested_on": "Mus musculus", "test": "Antimalarial activity against Plasmodium berghei in mice (Mus musculus) at 20 mg/kg dose administered subcutaneously; active", "conditions": "route subcutaneous", "outline": "as §1"}, "Plasmodium cynomolgi [32]": {"tested_on": "Plasmodium cynomolgi", "test": "Radio curative antimalarial activity against Plasmodium cynomolgi in Rhesus monkey at 0.25 mg/kg (base/day) peroral dose; cured 0 of 3", "conditions": "route oral"}, "Plasmodium cynomolgi [33]": {"tested_on": "Plasmodium cynomolgi", "test": "Radio curative antimalarial activity against Plasmodium cynomolgi in rhesus monkey at 0.75 mg/kg (base/day) peroral dose; cured 0 of 3", "conditions": "route oral"}, "Mus musculus [34]": {"tested_on": "Mus musculus", "test": "Antimalarial activity against Plasmodium berghei in mice (Mus musculus) at 5 mg/kg dose administered subcutaneously; active", "conditions": "route subcutaneous", "outline": "as §1"}}}
{"smiles": "COc1cc(NC(C)CCCN)c2nccc(C)c2c1", "note": "(stereo unspecified)", "values": [{"measurement": "Cured animals", "setting": "Plasmodium cynomolgi [1]", "result": 13}, {"measurement": "Delta MST", "setting": "Mus musculus [2]", "result": 4.9, "unit": "days"}, {"measurement": "Delta MST", "setting": "Mus musculus [3]", "result": 3, "unit": "days"}, {"measurement": "Cured animals", "setting": "Plasmodium cynomolgi [4]", "result": 1}, {"measurement": "Delta MST", "setting": "Mus musculus [5]", "result": 10.1, "unit": "days"}, {"measurement": "Delta MST", "setting": "Mus musculus [6]", "result": 5.5, "unit": "days"}, {"measurement": "Delta MST", "setting": "Mus musculus [7]", "result": 9.1, "unit": "days"}, {"measurement": "Delta MST", "setting": "Mus musculus [8]", "result": 3.1, "unit": "days"}, {"measurement": "Cured animals", "setting": "Plasmodium cynomolgi [9]", "result": 8}]}
{"smiles": "COc1cc(NCCCC(C)N)c2nccc(C)c2c1OC", "note": "(stereo unspecified)", "values": [{"measurement": "Cured animals", "setting": "Plasmodium cynomolgi [10]", "result": 1}, {"measurement": "Delta MST", "setting": "Mus musculus [11]", "result": 5, "unit": "days"}, {"measurement": "Cured animals", "setting": "Plasmodium cynomolgi [12]", "result": 5}, {"measurement": "Delta MST", "setting": "Mus musculus [13]", "result": 11.4, "unit": "days"}, {"measurement": "number of mice died of toxicity", "setting": "Mus musculus [14]", "result": 5, "unit": "mice"}, {"measurement": "Delta MST", "setting": "Mus musculus [15]", "result": 5, "unit": "days"}]}
{"smiles": "COc1cc(NC(C)CCCN)c2nccc(C)c2c1OC", "note": "(stereo unspecified)", "values": [{"measurement": "Delta MST", "setting": "Mus musculus [16]", "result": 7.1, "unit": "days"}, {"measurement": "Cured animals", "setting": "Plasmodium cynomolgi [10]", "result": 1}, {"measurement": "Delta MST", "setting": "Mus musculus [11]", "result": 5, "unit": "days"}, {"measurement": "Delta MST", "setting": "Mus musculus [17]", "result": 9.9, "unit": "days"}, {"measurement": "Cured animals", "setting": "Plasmodium cynomolgi [18]", "result": 0}, {"measurement": "Cured animals", "setting": "Plasmodium cynomolgi [19]", "result": 3}, {"measurement": "Delta MST", "setting": "Mus musculus [20]", "result": 11.9, "unit": "days"}, {"measurement": "Delta MST", "setting": "Mus musculus [8]", "result": 5.7, "unit": "days"}, {"measurement": "Cured animals", "setting": "Plasmodium cynomolgi [21]", "result": 11}, {"measurement": "Delta MST", "setting": "Mus musculus [22]", "result": 8.9, "unit": "days"}]}
{"smiles": "COc1cc(NC(C)CCCN)c2nc(C)cc(C)c2c1OC", "note": "(stereo unspecified)", "values": [{"measurement": "Delta MST", "setting": "Mus musculus [11]", "result": 5, "unit": "days"}, {"measurement": "Cured animals", "setting": "Plasmodium cynomolgi [23]", "result": 2}, {"measurement": "Cured animals", "setting": "Plasmodium cynomolgi [24]", "result": 3}, {"measurement": "Delta MST", "setting": "Mus musculus [25]", "result": 6.3, "unit": "days"}, {"measurement": "Delta MST", "setting": "Mus musculus [8]", "result": 4.9, "unit": "days"}, {"measurement": "Delta MST", "setting": "Mus musculus [15]", "result": 5, "unit": "days"}]}
{"smiles": "CCC(CCCN)Nc1cc(OC)c(OC)c2c(C)ccnc12", "note": "(stereo unspecified)", "values": [{"measurement": "Delta MST", "setting": "Mus musculus [11]", "result": 5, "unit": "days"}, {"measurement": "Cured animals", "setting": "Plasmodium cynomolgi [26]", "result": 4}, {"measurement": "Delta MST", "setting": "Mus musculus [2]", "result": 0.1, "unit": "days"}, {"measurement": "Cured animals", "setting": "Plasmodium cynomolgi [27]", "result": 6}, {"measurement": "Cured animals", "setting": "Plasmodium cynomolgi [28]", "result": 4}, {"measurement": "Delta MST", "setting": "Mus musculus [15]", "result": 5, "unit": "days"}, {"measurement": "Cured animals", "setting": "Plasmodium cynomolgi [29]", "result": 0}]}
{"smiles": "CCC(CCCN)Nc1cc2c(c3c(C)ccnc13)OCCO2", "note": "(stereo unspecified)", "values": [{"measurement": "Delta MST", "setting": "Mus musculus [16]", "result": 7.6, "unit": "days"}, {"measurement": "Delta MST", "setting": "Mus musculus [11]", "result": 5, "unit": "days"}, {"measurement": "Delta MST", "setting": "Mus musculus [30]", "result": 7.6, "unit": "days"}, {"measurement": "Delta MST", "setting": "Mus musculus [31]", "result": 7.2, "unit": "days"}, {"measurement": "Cured animals", "setting": "Plasmodium cynomolgi [32]", "result": 0}, {"measurement": "Cured animals", "setting": "Plasmodium cynomolgi [33]", "result": 0}, {"measurement": "Delta MST", "setting": "Mus musculus [15]", "result": 5, "unit": "days"}, {"measurement": "Delta MST", "setting": "Mus musculus [34]", "result": 7.8, "unit": "days"}]}
